Measured values of several laboratories.
Lines come from different studies, so protocols differ. Converted amounts (≈) assume the structure as drawn.
Organism: Staphylococcus aureus

| SMILES | assay | system | setting | measurement | value |
| --- | --- | --- | --- | --- | --- |
| O=C(O)c1cn(C2CC2)c2cc(N3CCNCC3)c(F)cc2c1=O | microbial growth, well diffusion | ATCC23235 | 100 µg/mL | inhibition zone | 36 mm |
| CC(=O)NC[C@H]1CN(c2ccc(N3CCOCC3)c(F)c2)C(=O)O1 | microbial killing | ATCC43300 MRSA | – | MBC | 40.6 µg/mL (≈ 120 µM) |
| COc1cccc(OC)c1C(=O)N[C@@H]1C(=O)N2[C@@H]1SC(C)(C)[C@@H]2C(=O)O | microbial growth, broth dilution | ATCCBAA44 | drug-resistant strain | MIC | > 64 µg/mL |
| CCOC(=O)/C=C1/SC(N/N=C/c2c(-c3ccc(F)cc3)nc3ncccn23)=NC1=O | microbial growth, well diffusion | ATCC23235 | 100 µg/mL | inhibition zone | 10 mm |
| C[C@@H]1C[C@@H]([C@H](O)CC2CC(=O)NC(=O)C2)C(=O)[C@@H](C)C1 | microbial growth, broth dilution | ATCC6538 | – | MIC | 28 µg/mL |
| O=C(O)c1cn(C2CC2)c2cc(N3CCNCC3)c(F)cc2c1=O | microbial growth, broth dilution | ATCC33591 MRSA | 16 h, drug-resistant strain | MIC | 6.25 µM |
| C[C@H]1COc2c(N3CCN(C)CC3)c(F)cc3c(=O)c(C(=O)O)cn1c23 | microbial growth | MRSA | drug-resistant strain | MIC | 0.25 µg/mL |
| CC(=O)NC[C@H]1CN(c2ccc(N3CCOCC3)c(F)c2)C(=O)O1 | microbial growth, broth dilution | MRSA | – | MIC | 1 µg/mL |
| CCc1ccc(N2C(=O)/C(=C3/C(=O)N(C)c4ccc(Cl)cc43)NC2=S)cc1 | microbial growth, broth dilution | ATCC43300 MRSA | – | MIC | 9.2 µg/mL |
| CN(C)[C@@H]1C(O)=C(C(N)=O)C(=O)[C@@]2(O)C(O)=C3C(=O)c4c(O)cccc4[C@@](C)(O)[C@H]3C[C@@H]12 | microbial growth, broth dilution | ATCC33591 MRSA | 16 h, drug-resistant strain | MIC | 100 µM |
| Cc1onc(-c2ccccc2)c1C(=O)N[C@@H]1C(=O)N2[C@@H]1SC(C)(C)[C@@H]2C(=O)O | microbial growth | MRSA | drug-resistant strain | MIC | > 4 µg/mL |
| C[C@@H](N)[C@H](O)CCCCCCCC(=O)CCCCCCCCCCCCCC[C@@H](O[C@@H]1O[C@H](CO)[C@H](O)[C@H](O)[C@H]1O)[C@@H](C)N | microbial growth, resazurin | ATCC12600 | 50 µM | inhibition | 99% |
| O=C/C=C/c1ccccc1 | microbial growth, well diffusion | MTCC96 | 1000 µg/mL, 18 h | inhibition zone | 8 mm |
| COc1ccc2c(c1OC)CN1CCc3cc4c(cc3C1C2)OCO4 (stereo not shown) | microbial growth | – | 24 h | MIC50 | > 1600 µM |
| CN1C(=S)N(c2ccccc2)C(=O)/C1=C1/C(=O)N(C)c2ccc(Cl)cc21 | microbial growth, broth dilution | ATCC43300 MRSA | – | MIC | 2.4 µg/mL |
| CN[C@H](CC(C)C)C(=O)N[C@H]1C(=O)N[C@@H](CC(N)=O)C(=O)N[C@H]2C(=O)N[C@H]3C(=O)N[C@H](C(=O)N[C@H](C(=O)O)c4cc(O)cc(O)c4-c4cc3ccc4O)[C@H](O)c3ccc(c(Cl)c3)Oc3cc2cc(c3O[C@@H]2O[C@H](CO)[C@@H](O)[C@H](O)[C@H]2O[C@H]2C[C@](C)(N)[C@H](O)[C@H](C)O2)Oc2ccc(cc2Cl)[C@H]1O | microbial growth, broth dilution | ATCCBAA44 | drug-resistant strain | MIC | 1 µg/mL |
